{
  "source": "paper PMC9407455",
  "about": "(Proceedings of the National Academy of Sciences of the …, 2022)",
  "tested_on": "HeLa cell–derived xenografts",
  "test": "Xenograft tumor assay",
  "type": "in vivo, mice",
  "settings": "iJMJD6 25 mg/kg or JQ1 50 mg/kg alone or in combination, i.p. every other day",
  "summary_of_the_method": "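Female BALB/c nude mice inoculated with HeLa cells, randomized, and injected i.p. every other day with DMSO or test compound at indicated doses. Tumour growth curves and endpoint tumour weights recorded (mean ±SEM); tumour lysates immunoblotted.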",
  "data": [
    {"smiles": "Cc1sc2c(c1C)C(c1ccc(Cl)cc1)=N[C@@H](CC(=O)OC(C)(C)C)c1nnc(C)n1-2", "note": "[JQ1]", "values": [
      {"measurement": "tumor suppressive effect", "result": "readily seen"}
    ]}
  ]
}
